This excerpt belongs to a sample that is enriched for hits.
INS promoter act: TRM-6 insulin promoter activation | TRM-6 cells (human fetal islet line), insulin promoter eGFP reporter, imaging; plate-scaled: unstimulated 0, stimulated control 100 | 0.81% of 130,000 active | activation, % at 2 µM;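 active means activation at 2 µM above a set limit, confirmed on inspection of the cell images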;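 further: share of cells whose green reporter signal exceeds an intensity cutoff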
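Material: TRM-6 insulin promoter–eGFP reporter cells. Buffer or medium: Low-glucose (5.5 mM) medium with tamoxifen. Probe or stimulus: tamoxifen at 0.75 µM added at seeding for reporter induction. Times: tamoxifen pre-incubation 15 h overnight, then compound exposure 48 h at 37 °C. Detection: high-content imaging of fixed cells with Hoechst nuclear stain.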
Hits are given with their value; i = inactive.

SMILES	INS promoter act
Cc1ccc(S(=O)(=O)c2c(C)cc(C)nc2Cl)cc1	i
CCOC(=O)N1CCN(C(=O)Cc2cccs2)CC1	i
CCOc1ccc(OCCN2CCCCC2)cc1	i
CCN(C(=O)Cn1cc(C(F)(F)F)ccc1=O)c1c(N)n(Cc2ccccc2)c(=O)[nH]c1=O	i
O=C(Nc1cc(S(=O)(=O)N2CCCCC2)ccc1Cl)c1ccccc1NS(=O)(=O)c1ccc(F)cc1	525.0
CCCCNC(=O)NC1CCCC1	i
CCOc1ccc(N(C(=O)Cn2nnc3ccccc32)C(C(=O)NC(C)(C)CC)c2cccn2C)cc1 (configuration not stated)	462
CC1=CC(=C(C#N)C#N)C=C(C)N1CCN1CCNCC1	i
COc1ccc(Cc2n[nH]c(=S)o2)cc1	479
COc1ccc(N2CCN(CCNC(=O)C3CCN(S(=O)(=O)c4cccs4)CC3)CC2)cc1	i
Cc1ccc(CNC(=O)C(CCC(N)=O)NC(=O)OCc2ccccc2)cc1 (configuration not stated)	i
O=C(O)c1ccccc1-c1nc(-c2ccccc2)c(-c2ccccc2)[nH]1	289.5
Cc1nn(C)cc1/C=C(/C#N)C(N)=O	i
O=C(CCNC(=O)c1ccco1)Nc1ccccc1N1CCOCC1	i
CCN(CC)C(=O)C1CCCN(C(=O)Nc2ccccc2)C1 (configuration not stated)	i
O=C(c1ccco1)N1N=C2CCCCCC2C1(O)C(F)(F)F (configuration not stated)	i
CCC(C)(C)NC(=O)C(c1cccc(OC)c1)N(C(=O)c1ccn[nH]1)c1cccc(OC)c1 (configuration not stated)	i
C=CCOc1ccc(CNc2ccc(NC(=O)CC(C)C)cc2)cc1OC	i
CCOC(=O)C1CCCCN1Cc1ccc(F)cc1 (configuration not stated)	i
CN(C)C=Nc1nonc1-c1ncn[nH]1	i
O=C(Cc1ccccc1)N1CCN(C(=O)c2ccco2)CC1	528.6
COc1cc(C(=O)Nc2ccc3c(c2)OCCO3)ccc1OC(F)F	i
Cc1ccc(N=C(NO)c2nonc2N)cc1	i
CCN1CCCC1CNCc1cccc(OC)c1OCc1ccccc1F (configuration not stated)	i
CCOC(=O)c1ccccc1NC(=O)CSc1ccccc1	i
SMILES	INS promoter act
Cc1ccc2nc(-c3ccccc3)nc(SC(C)C(=O)NCc3cccs3)c2c1 (configuration not stated)	i
CCN1CCCC1CNCc1ccccc1OCc1ccc(F)cc1 (configuration not stated)	97.2
O=C(c1ccco1)N1CCN(C(c2ccc(Cl)cc2)c2nnnn2Cc2ccccc2)CC1 (configuration not stated)	i
COc1cc(OC)c(C(=O)NNC(=S)NC2CCCCC2)cc1OC	i
O=C(Nn1c(Cc2cccs2)nc2ccccc2c1=O)c1ccc(F)c(F)c1	419
Cc1cc(NC(=O)CSc2nc3c([nH]c4ccccc43)c(=O)n2-c2cccc(C(F)(F)F)c2)no1	i
CCc1cccc(N(C(=O)c2csnn2)C(C(=O)NC(C)(C)CC)c2ccccn2)c1 (configuration not stated)	i
CCC1=Nc2cc(C(=O)O)ccc2Sc2ccccc21	i
O=C(N/N=C/c1c[nH]c2ccccc12)c1[nH]c2ccc(Br)cc2c1-c1ccccc1	i
CCCNC(=O)Cn1c(=O)/c(=C\c2ccc(-c3ccc([N+](=O)[O-])cc3)o2)s/c1=C\C(=O)C(C)(C)C	270.4
S=C(NCc1ccccc1)N1CCn2cccc2C1c1cccnc1 (configuration not stated)	124
CCOC(=O)COn1c(=O)c(-c2ccc(OC)c(OC)c2)[n+]([O-])c2ccccc21	i
FC(F)(F)c1cccc(-c2nnc(-c3ccccc3)c(N3CCOCC3)n2)c1	233
CCOC(=O)c1cc(-c2ccccc2)n(CCC(=O)N2CCN(c3ccccn3)CC2)c1C	i
CCOC(=O)C1CCCN(C2CC(=O)N(c3ccccc3)C2=O)C1 (configuration not stated)	i
CCn1cc(C(=O)OCC(=O)NCc2ccccc2Cl)c(=O)c2ccc(C)nc21	i
O=c1c2c(-c3ccc([N+](=O)[O-])cc3)csc2nc2n1CCC2	481
CCC(=O)N1CCN=C1SCc1ccc(Cl)cc1	493
CC(C)OC(=O)NS(=O)(=O)c1cccc([N+](=O)[O-])c1	i
CCOC(=O)N1CCC(Nc2c(NCCCN3CCN(C4CCCCC4)CC3)c(=O)c2=O)CC1	i
O=C1OC(Cc2ccccn2)C(=O)C1=C1SCCS1 (configuration not stated)	i
CCOC(=O)N1CCN=C1SCc1ccc(C(F)(F)F)cc1	i
O=C(C1CCN(C2CC(=O)N(c3cccc(Cl)c3)C2=O)CC1)N1CCCC1 (configuration not stated)	i
CCOC(=O)c1[nH]c2ccccc2c1NC(=O)c1ccc(S(=O)(=O)N2CCCCC2)cc1	i
C=CCSc1nc2ccccc2c2nc(-c3ccccc3)nn12	i
Cn1c(N)c(C(=O)COC(=O)c2ccc3c(c2)OCCO3)c(=O)n(C)c1=O	i
O=C(O)Cn1nc(C(F)(F)F)c2c1CCCC2	i
Cc1cccc(NC(=O)CN2C(=O)N/C(=C/c3ccc(C)o3)C2=O)c1	i
COCCCN1C(=O)c2ccc(C(=O)O)cc2C1=O	i
CCOC(=O)COn1c(SCC(=O)OCC)nc2ccccc2c1=O	i

Screening data from PubChem.
